According to ChEMBL document CHEMBL1144571, “ABP688, a novel selective and high affinity ligand for the labeling of mGlu5 receptors: identification, in vitro pharmacology, pharmacokinetic and biodistribution studies” (Bioorg Med Chem, 2007):
Each block holds one compound with its values, some of them ahead of it. Activity calls are given as the source filed them.

What was measured:
[1] = target: T1, Metabotropic glutamate receptor 5 (Rattus norvegicus, UniProt P31424); experiment: Displacement of [3H]ABP688 from mGluR5 in rat brain membrane; type: cell membranes
[2] = target: T2, Metabotropic glutamate receptor 5 (Homo sapiens, UniProt P41594); experiment: Displacement of [3H]ABP688 from human mGluR5 receptor expressed in L (tk-) cells; type: cell-based
Rattus norvegicus = experiment: Drug uptake in Wistar rat at 4 ug/kg, iv; type: ADME, organism-based; conditions: in vivo, 0.004 mg/kg
Summary of the method: (§1)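 Male Wistar rats (220–250 g) given 4 µg/kg [3H]ABP688 in EtOH/5% glucose (1:99), 1 mL/kg, into the exposed femoral vein under light isoflurane. n = 3 per time point; plasma and tissues collected, total radioactivity by scintillation, parent by LC-radiodetection with unlabeled internal standard. Bi-exponential compartmental PK analysis.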

[3] = Metabolic stability assessed as intrinsic clearance in Sprague-Dawley rat liver microsomes; type: ADME, Microsome
Summary of the method: (§2)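 Pooled liver microsomes (male Sprague-Dawley rat; mixed-gender Caucasian human), 0.2 mg protein/mL, incubated with [3H]ABP688 (0.92 µmol/L) for 40 min at 37 °C in 0.1 M sodium phosphate pH 7.4 containing 4 mM UDPGA, 1 mM β-NADPH and 5 mM MgCl2. Parent depletion tracked by on-line radio-HPLC; intrinsic clearance from parent kinetics.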

[4] = target: T1, Metabotropic glutamate receptor 5; experiment: Binding affinity at mGluR5 in rat brain membrane; type: cell membranes
Summary of the method: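 Rat whole-brain membranes in Na-HEPES buffer (110 mM NaCl, 1.2 mM MgCl2, 5 mM KCl, 2.5 mM CaCl2), pH 8.0. Competition against fixed 1.5 nM [3H]ABP688, equilibrated 60 min at 37 °C, then filtered on glass-fibre and counted by liquid scintillation, in triplicate. Ki derived by Cheng–Prusoff from non-linear curve fits.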

[5] = Ratio of drug levels in brain to plasma in Wistar rat at 4 ug/kg, iv; type: ADME, organism-based; conditions: brain and plasma, 0.004 mg/kg
Summary of the method: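 Male Wistar rats (220–250 g) given 4 µg/kg [³H]ABP688 iv into the surgically exposed femoral vein under slight isoflurane anaesthesia, in EtOH/glucose 5% (1:99 v/v) at 1 mL/kg. Groups of n = 3 per sampling time over about 2.5 h. Plasma and brain were taken. Total radioactivity was read by liquid scintillation, and parent compound by LC-RID with unlabelled internal standard. Values are means ± SD.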

[6] = Protein binding in rat plasma as percentage unbound; type: ADME, cell-free
Summary of the method: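 Rat or human plasma spiked with [3H]ABP688 (50–500,000 pg/mL) and ultrafiltered at 37 °C through a 30 kDa cut-off device. Radioactivity in ultrafiltrate (Cu) and in sample before filtration (Cp) counted by liquid scintillation; fu (%) = Cu/Cp·100.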

[7] = Metabolic stability assessed as intrinsic clearance in human liver microsomes; type: ADME, Microsome; summary of the method: as §2
Plasma [8] = experiment: Drug distribution in human plasma; type: ADME, cell-free
Summary of the method: (§3)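 Fresh heparinized rat or human blood spiked with [3H]ABP688 (5–500,000 pg/mL) at 37 °C. Plasma separated by centrifugation (1500g, 10 min, 37 °C), total radioactivity counted in plasma and blood, hematocrit measured (n = 3). Plasma fraction fP (%) = (Cp/Cb)·(1−H)·100.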

Plasma [9] = experiment: Drug distribution in rat plasma; type: ADME, cell-free; summary of the method: as §3
Brain [10] = experiment: Drug level in Wistar rat brain at 4 ug/kg, iv after 5 mins; type: ADME, organism-based; conditions: in vivo, 0.004 mg/kg; summary of the method: as §1
[11] = Volume of distribution in Wistar rat at 4 ug/kg, iv; type: ADME, organism-based; conditions: in vivo, 0.004 mg/kg, read-out: Vss; summary of the method: as §1
Brain [12] = experiment: Drug uptake in Wistar rat brain at 4 µg/kg, iv; conditions: in vivo
[13] = target: T2, Metabotropic glutamate receptor 5; experiment: Activity at human recombinant mGluR5 expressed in L(tk-) cells assessed as inhibition of quisqualate-induced phosphoinositol accumulation; type: functional, cell-based
[14] = target: T2, Metabotropic glutamate receptor 5; experiment: Activity at human recombinant mGluR5 expressed in L(tk-) cells assessed as inhibition of glutamate-induced calcium release; type: functional, cell-based
[15] = target: Metabotropic glutamate receptor 1 (Homo sapiens) (UniProt Q13255); experiment: Activity at human recombinant mGluR1 expressed in L(tk-) cells assessed as basal phosphoinositol level
[16] = target: Metabotropic glutamate receptor 1 (Homo sapiens) (UniProt Q13255); experiment: Activity at human recombinant mGluR1 expressed in L(tk-) cells assessed as inhibition of quisqualate-induced phosphoinositol accumulation at 10 uM; type: functional, cell-based
Summary of the method: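 Inhibition of quisqualate (40 µM)-stimulated PI accumulation in hmGluR1-expressing cells cultured in glutamate-free DMEM (2 mM L-glutamine, proline, 10% dialyzed FCS, geneticin). Percent control ± SD, n = 3 independent determinations, each in triplicate.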

[17] = target: T2, Metabotropic glutamate receptor 5; experiment: Displacement of [3H]M-MPEP from human mGluR5 receptor expressed in L (tk-) cells; type: cell-based
Summary of the method: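 Membranes from L(tk-) cells expressing recombinant human mGluR5, incubated with 2 nM [3H]-M-MPEP over a range of competitor concentrations. Non-specific binding was taken with 1 µM unlabeled M-MPEP. Readout is percent specific binding.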

T1 sequence (P31424 whole entry): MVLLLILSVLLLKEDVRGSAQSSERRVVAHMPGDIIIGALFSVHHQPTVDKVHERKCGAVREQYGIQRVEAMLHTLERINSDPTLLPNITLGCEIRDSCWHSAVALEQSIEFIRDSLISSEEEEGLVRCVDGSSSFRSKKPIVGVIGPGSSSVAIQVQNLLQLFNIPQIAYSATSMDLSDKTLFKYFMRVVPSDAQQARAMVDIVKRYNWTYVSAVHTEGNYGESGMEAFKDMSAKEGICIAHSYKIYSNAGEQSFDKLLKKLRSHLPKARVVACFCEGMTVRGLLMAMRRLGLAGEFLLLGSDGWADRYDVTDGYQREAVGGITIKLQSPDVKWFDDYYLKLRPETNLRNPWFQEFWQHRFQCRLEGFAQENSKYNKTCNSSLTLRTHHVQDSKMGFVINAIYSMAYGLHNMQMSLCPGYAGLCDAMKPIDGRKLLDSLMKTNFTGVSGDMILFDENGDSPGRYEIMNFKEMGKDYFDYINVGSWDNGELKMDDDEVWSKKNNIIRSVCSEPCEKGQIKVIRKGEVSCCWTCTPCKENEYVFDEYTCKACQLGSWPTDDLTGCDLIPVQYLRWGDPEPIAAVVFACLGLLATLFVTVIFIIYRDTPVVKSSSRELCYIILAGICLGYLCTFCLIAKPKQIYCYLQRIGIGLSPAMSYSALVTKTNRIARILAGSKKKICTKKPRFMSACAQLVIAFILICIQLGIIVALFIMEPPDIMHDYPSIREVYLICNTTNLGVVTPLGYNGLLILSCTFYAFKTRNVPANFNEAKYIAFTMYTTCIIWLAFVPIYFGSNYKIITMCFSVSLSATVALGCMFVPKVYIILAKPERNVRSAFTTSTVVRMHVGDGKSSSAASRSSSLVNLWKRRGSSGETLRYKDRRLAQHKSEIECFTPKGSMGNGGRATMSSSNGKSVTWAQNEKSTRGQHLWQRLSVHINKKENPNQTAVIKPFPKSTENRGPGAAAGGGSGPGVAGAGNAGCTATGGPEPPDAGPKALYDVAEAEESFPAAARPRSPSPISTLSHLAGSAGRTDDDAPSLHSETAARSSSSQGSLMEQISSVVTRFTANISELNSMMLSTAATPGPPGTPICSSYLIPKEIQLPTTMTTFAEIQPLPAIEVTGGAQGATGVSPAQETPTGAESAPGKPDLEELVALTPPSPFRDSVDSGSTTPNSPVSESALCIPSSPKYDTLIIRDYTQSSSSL
T2 sequence (P41594 whole entry): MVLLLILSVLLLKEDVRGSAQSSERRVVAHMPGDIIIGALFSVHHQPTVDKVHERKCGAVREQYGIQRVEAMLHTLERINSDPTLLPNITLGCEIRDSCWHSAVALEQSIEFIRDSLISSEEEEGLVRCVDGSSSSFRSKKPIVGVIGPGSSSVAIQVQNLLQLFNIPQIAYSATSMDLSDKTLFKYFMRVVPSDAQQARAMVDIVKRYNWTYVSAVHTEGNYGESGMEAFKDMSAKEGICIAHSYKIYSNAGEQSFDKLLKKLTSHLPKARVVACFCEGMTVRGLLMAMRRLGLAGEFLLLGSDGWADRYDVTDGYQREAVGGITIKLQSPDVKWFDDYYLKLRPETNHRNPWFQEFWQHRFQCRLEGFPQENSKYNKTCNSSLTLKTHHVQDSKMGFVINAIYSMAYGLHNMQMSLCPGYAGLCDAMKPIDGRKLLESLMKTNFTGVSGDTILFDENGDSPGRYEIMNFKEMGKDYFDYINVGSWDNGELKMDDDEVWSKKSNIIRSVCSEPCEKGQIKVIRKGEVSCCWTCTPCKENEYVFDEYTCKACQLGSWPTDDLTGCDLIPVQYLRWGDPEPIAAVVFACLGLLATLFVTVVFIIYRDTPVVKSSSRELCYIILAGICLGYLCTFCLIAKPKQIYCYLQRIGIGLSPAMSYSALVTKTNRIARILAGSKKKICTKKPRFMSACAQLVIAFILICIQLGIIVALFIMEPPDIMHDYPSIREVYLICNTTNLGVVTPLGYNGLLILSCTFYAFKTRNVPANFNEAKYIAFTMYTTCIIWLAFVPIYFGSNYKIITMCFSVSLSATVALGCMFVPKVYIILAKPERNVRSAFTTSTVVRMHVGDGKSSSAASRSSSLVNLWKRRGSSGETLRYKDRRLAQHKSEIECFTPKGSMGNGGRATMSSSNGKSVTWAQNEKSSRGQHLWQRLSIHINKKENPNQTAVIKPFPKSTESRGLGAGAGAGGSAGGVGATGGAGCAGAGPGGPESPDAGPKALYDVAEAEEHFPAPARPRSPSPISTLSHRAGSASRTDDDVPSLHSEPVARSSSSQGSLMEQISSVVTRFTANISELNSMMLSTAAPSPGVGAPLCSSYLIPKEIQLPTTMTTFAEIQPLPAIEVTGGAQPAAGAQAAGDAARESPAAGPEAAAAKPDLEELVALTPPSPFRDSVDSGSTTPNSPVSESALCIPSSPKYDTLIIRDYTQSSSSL
Sequence of Metabotropic glutamate receptor 1 (Homo sapiens) (Q13255 19-1194 limits assumed): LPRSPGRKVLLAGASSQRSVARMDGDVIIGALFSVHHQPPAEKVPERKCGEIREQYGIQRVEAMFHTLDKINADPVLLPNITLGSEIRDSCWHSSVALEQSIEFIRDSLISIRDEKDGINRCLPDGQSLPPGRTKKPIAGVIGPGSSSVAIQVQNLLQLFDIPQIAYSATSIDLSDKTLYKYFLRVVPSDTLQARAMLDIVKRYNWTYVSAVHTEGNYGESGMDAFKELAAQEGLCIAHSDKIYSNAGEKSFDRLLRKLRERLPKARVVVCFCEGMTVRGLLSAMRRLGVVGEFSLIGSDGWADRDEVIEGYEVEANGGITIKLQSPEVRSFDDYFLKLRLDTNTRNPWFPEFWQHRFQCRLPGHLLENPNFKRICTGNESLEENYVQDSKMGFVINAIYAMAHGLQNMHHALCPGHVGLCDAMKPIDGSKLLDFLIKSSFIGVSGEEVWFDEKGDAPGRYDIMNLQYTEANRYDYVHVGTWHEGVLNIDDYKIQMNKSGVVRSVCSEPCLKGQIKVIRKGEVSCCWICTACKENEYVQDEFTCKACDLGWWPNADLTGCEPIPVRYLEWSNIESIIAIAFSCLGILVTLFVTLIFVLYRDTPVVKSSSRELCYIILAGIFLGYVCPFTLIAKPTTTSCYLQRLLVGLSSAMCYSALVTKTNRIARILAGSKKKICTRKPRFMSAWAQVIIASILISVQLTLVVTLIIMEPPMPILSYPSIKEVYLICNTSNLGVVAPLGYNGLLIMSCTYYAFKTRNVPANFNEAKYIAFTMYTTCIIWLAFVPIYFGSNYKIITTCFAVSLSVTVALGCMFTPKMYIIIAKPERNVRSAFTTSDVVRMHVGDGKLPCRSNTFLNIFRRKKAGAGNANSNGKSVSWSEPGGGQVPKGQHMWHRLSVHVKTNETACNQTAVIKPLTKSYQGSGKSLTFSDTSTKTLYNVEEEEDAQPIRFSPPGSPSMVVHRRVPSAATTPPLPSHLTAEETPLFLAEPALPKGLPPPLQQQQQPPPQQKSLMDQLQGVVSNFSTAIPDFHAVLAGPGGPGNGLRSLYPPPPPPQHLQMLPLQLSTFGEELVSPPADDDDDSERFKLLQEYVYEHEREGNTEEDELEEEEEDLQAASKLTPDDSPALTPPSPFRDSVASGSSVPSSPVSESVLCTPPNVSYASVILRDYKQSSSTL

- Ki [1]: > 10000 nM
- Ki [2]: > 100000 nM
Compound: CCOC(=O)[C@]12CC1/C(=N\O)c1ccccc1O2 (some centres not stated) [CPCCOET]

Compound: COc1cccc(C#Cc2cccc(C)n2)c1 [M-MPEP]
- Ki [1]: 11 nM

- Drug uptake (Rattus norvegicus): 21 %ID
- microsomal CLint [3]: 150 µL/min/mg
- Kd [4]: 2.3 nM
- Kp [5]: 20
- fraction unbound [6]: 0.068
- microsomal CLint [7]: 150 µL/min/mg
- Activity (Plasma [8]): 92%
- Activity (Plasma [9]): 76%
- Activity (Brain [10]): 21 pmol/g
- Vd [11]: 11 L/kg
- Drug uptake (Brain [12]): 0.8 %ID
Compound: [3H]C([3H])([3H])O/N=C1/C=C(C#Cc2cccc(C)n2)CCC1

- IC50 [13]: 2.4 nM
- IC50 [14]: 2.3 nM
- Ki [1]: 1.8 nM
- Activity [15]: inactive
- Activity [16]: inactive
- IC50 [17]: 7 nM
- Ki [17]: 3.5 nM
- Ki [2]: 1.7 nM
Compound: CO/N=C1/C=C(C#Cc2cccc(C)n2)CCC1
